The values below come from ChEMBL document CHEMBL1152849, “Design, synthesis and AChE inhibitory activity of indanone and aurone derivatives” (Eur J Med Chem, 2009).

In general, IC50 refers to the concentration needed to halve the response being measured. A lower IC50 goes with greater potency in that assay.

In test [1] the target is Butyrylcholinesterase (Rattus norvegicus, UniProt Q9JKC1). The test can be described thus: Inhibition of BChE in rat serum after 15 mins by modified Ellman method. It counts as cell-free.
For test [2], the target named is T1, Acetylcholinesterase (Rattus norvegicus, UniProt P37136).
T1 sequence (P37136 whole entry): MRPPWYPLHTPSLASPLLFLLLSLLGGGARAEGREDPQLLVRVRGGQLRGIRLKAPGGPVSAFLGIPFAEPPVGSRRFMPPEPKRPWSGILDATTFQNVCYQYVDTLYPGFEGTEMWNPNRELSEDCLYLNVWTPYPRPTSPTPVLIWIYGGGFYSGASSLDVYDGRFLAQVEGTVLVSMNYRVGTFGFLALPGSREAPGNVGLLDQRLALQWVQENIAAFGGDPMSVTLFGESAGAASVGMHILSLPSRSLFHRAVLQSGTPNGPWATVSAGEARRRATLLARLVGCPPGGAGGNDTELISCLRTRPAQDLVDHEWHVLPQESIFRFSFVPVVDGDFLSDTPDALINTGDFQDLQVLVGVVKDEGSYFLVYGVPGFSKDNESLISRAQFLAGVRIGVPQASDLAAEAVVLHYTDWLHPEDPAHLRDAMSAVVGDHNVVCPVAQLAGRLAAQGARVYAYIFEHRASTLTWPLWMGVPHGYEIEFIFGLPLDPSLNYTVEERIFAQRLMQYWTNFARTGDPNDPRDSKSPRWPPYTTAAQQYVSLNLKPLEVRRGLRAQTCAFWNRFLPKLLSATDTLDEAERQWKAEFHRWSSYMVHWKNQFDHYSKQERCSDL
As to the kind of experiment: Inhibition of AChE in rat cortex after 15 mins by modified Ellman method. For orientation: In Ellman's method for cholinesterases, released thiocholine reacts with DTNB.

The test system of test [3] is Mus musculus. As to the kind of experiment: Cognitive enhancing effect against scopolamine-induced acquisition memory deficit in mouse assessed as times of step-down at 2 mg/kg, intragastric gavage after 24 hrs by step-down passive avoidance test. The format is functional. The essentials:
(§1)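 Step-down passive avoidance in mice, 10 per group. In training, each mouse was placed on the platform and its latency to step down onto the grid with all four paws was recorded. It was shocked immediately on stepping down, and the session lasted 3 min. Memory was scored as step-down errors (times) and escape latency (s), each given as mean ± deviation.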

Test [4] has as its system Mus musculus. The test can be described thus: Cognitive enhancing effect against scopolamine-induced acquisition memory deficit in mouse assessed as escape latency at 10 mg/kg, intragastric gavage after 24 hrs by step-down passive avoidance test. The format is functional. The essentials:
as §1

Test [5] has as its system Mus musculus. The test can be described thus: Cognitive enhancing effect against scopolamine-induced acquisition memory deficit in mouse assessed as escape latency at 2 mg/kg, intragastric gavage after 24 hrs by step-down passive avoidance test. The format is functional. The essentials: as §1
In test [6] the test system is Mus musculus. As to the kind of experiment: Cognitive enhancing effect against scopolamine-induced acquisition memory deficit in mouse assessed as times of step-down at 10 mg/kg, intragastric gavage after 24 hrs by step-down passive avoidance test. The format is functional. The method, boiled down:
as §1

Test [7] has as its system Mus musculus. As to the kind of experiment: Cognitive enhancing effect against scopolamine-induced acquisition memory deficit in mouse assessed as times of step-down at 5 mg/kg, intragastric gavage after 24 hrs by step-down passive avoidance test. The format is functional. The method, boiled down:
as §1

In test [8] the test system is Mus musculus. As to the kind of experiment: Cognitive enhancing effect against scopolamine-induced acquisition memory deficit in mouse assessed as escape latency at 5 mg/kg, intragastric gavage after 24 hrs by step-down passive avoidance test. The format is functional. The method, boiled down:
as §1

Chain of Butyrylcholinesterase (Q9JKC1 whole entry): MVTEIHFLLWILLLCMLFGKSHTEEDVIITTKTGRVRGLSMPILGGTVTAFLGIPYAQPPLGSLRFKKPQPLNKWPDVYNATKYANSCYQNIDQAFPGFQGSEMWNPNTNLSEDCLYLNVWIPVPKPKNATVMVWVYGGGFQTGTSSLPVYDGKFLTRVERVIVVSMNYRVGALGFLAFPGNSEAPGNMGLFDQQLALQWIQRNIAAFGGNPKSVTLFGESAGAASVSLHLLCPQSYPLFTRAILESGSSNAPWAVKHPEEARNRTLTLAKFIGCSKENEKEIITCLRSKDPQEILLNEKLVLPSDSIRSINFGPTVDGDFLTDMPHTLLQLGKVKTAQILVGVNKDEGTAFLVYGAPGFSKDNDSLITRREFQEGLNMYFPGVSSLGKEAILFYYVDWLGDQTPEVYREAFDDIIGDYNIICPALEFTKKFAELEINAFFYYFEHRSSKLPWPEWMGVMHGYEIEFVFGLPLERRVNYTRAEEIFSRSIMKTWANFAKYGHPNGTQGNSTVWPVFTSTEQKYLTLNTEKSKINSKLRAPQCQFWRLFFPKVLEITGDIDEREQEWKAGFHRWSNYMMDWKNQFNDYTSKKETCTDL

On to `COc1cc2c(cc1OC)C(=O)/C(=C/c1ccc(CN3CCCC3)cc1)O2`, for which the concentration for half-maximal inhibition (IC50) was found to be 36.4 µM in test [1] and 0.16 µM in test [2].

For the compound `COc1cc2c(cc1OC)C(=O)/C(=C/c1cccc(CN(C)C)c1)C2`, the half-inhibitory concentration (IC50) stood at 89.3 µM in test [1] and 2.14 µM in test [2].

Regarding `COc1cc2c(cc1OC)C(=O)/C(=C/c1ccc(CN(C)C)cc1)C2`, the values for the IC50 in test [1] and in test [2] were 315 µM and 0.42 µM, respectively.

Turning to `CCN(C)Cc1cccc(/C=C2\Cc3cc(OC)c(OC)cc3C2=O)c1`, the concentration for half-maximal inhibition (IC50) is 36.8 µM in test [1] and 0.49 µM in test [2].

In the case of `CCN(C)Cc1ccc(/C=C2\Cc3cc(OC)c(OC)cc3C2=O)cc1`, the results for the IC50 in test [1] and in test [2] were 20.1 µM and 0.27 µM, respectively.

Take `CCN(C)Cc1cccc(/C=C2\Oc3cc(OC)c(OC)cc3C2=O)c1`: the values for the IC50 in test [1] and in test [2] were 23.6 µM and 0.7 µM, respectively.

Consider `CCN(CC)Cc1ccc(/C=C2\Oc3cc(OC)c(OC)cc3C2=O)cc1`, for which the figures for the IC50 in test [1] and in test [2] were 47.9 µM and 0.14 µM, respectively.

As for `CCN(CC)Cc1ccc(/C=C2\Cc3cc(OC)c(OC)cc3C2=O)cc1`, the half-inhibitory concentration (IC50) in test [1] came out at 82 µM; in test [2], 0.035 µM. The Activity in test [3] turned out to be 2.67; in test [4] it was 60 s; in test [5], 47 s; in test [6], 1.6; in test [7], 2; in test [8], 55 s.

As for `COc1cc2c(cc1OC)C(=O)/C(=C/c1cccc(CN3CCCC3)c1)C2`, the IC50 in test [1] was 41.6 µM; in test [2], 0.24 µM.

As to `COc1cc2c(cc1OC)C(=O)/C(=C/c1ccc(CN3CCCC3)cc1)C2`, the values for the IC50 in test [1] and in test [2] were 26.6 µM and 0.045 µM, respectively.

`COc1cc2c(cc1OC)C(=O)C(Cc1cccc(CN3CCCCC3)c1)C2` (stereo not drawn): the IC50 stood at 70.4 µM in test [1] and 0.66 µM in test [2].

In the case of `CCN(C)Cc1cccc(CC2Oc3cc(OC)c(OC)cc3C2=O)c1` (stereo not drawn), the half-maximal inhibitory concentration (IC50) in test [1] was determined as 25.9 µM; in test [2], 1.54 µM.

Turning to `CCN(CC)Cc1cccc(CC2Cc3cc(OC)c(OC)cc3C2=O)c1` (stereo not drawn), the results for the IC50 in test [1] and in test [2] were 32 µM and 1.48 µM, respectively.

For `CCN(CC)Cc1ccc(CC2Cc3cc(OC)c(OC)cc3C2=O)cc1` (stereo not drawn), the IC50 stood at 11.7 µM in test [1] and 0.29 µM in test [2].

In the case of `COc1cc2c(cc1OC)C(=O)C(Cc1cccc(CN3CCCCC3)c1)O2` (stereo not drawn), the IC50 is 98.1 µM in test [1] and 0.24 µM in test [2].

For the compound `CCN(CC)Cc1cccc(CC2Oc3cc(OC)c(OC)cc3C2=O)c1` (stereo not drawn), the IC50 in test [1] came to 38.2 µM; in test [2], 1.07 µM.

With `CCN(CC)Cc1ccc(CC2Oc3cc(OC)c(OC)cc3C2=O)cc1` (stereo not drawn), the IC50 in test [1] was determined as 16.4 µM; in test [2], 0.44 µM.

With `COc1cc2c(cc1OC)C(=O)C(Cc1cccc(CN3CCCC3)c1)C2` (stereo not drawn), the IC50 was determined as 42.2 µM in test [1] and 2.58 µM in test [2].

For the compound `COc1cc2c(cc1OC)C(=O)C(Cc1ccc(CN3CCCC3)cc1)C2` (stereo not drawn), the values for the IC50 in test [1] and in test [2] were 33.2 µM and 0.15 µM, respectively.

For `CCN(C)Cc1ccc(CC2Cc3cc(OC)c(OC)cc3C2=O)cc1` (stereo not drawn), the IC50 in test [1] stood at 34.5 µM; in test [2], 0.38 µM.

As to `COc1cc2c(cc1OC)C(=O)C(Cc1cccc(CN(C)C)c1)C2` (stereo not drawn), the figures for the IC50 in test [1] and in test [2] were 25.2 µM and 3.74 µM, respectively.

Turning to `COc1cc2c(cc1OC)C(=O)C(Cc1ccc(CN(C)C)cc1)C2` (stereo not drawn), half-maximal inhibition in test [1] (IC50) was put at 40.7 µM. That is a double-digit micromolar value.

For `COc1cc2c(cc1OC)C(=O)/C(=C/c1cccc(CN3CCCCC3)c1)C2`, the figures for the concentration for half-maximal inhibition (IC50) in test [1] and in test [2] were 55.2 µM and 0.16 µM, respectively.

With `COc1cc2c(cc1OC)C(=O)/C(=C/c1cccc(CN3CCCCC3)c1)O2`, the results for the IC50 in test [1] and in test [2] were 45 µM and 0.082 µM, respectively.

As for `CCN(CC)Cc1cccc(/C=C2\Oc3cc(OC)c(OC)cc3C2=O)c1`, the IC50 in test [1] was found to be 65.1 µM; in test [2], 1.18 µM.

Take `COc1cc2c(cc1OC)C(=O)/C(=C/c1ccc(CN3CCCCC3)cc1)C2`: the values for the concentration for half-maximal inhibition (IC50) in test [1] and in test [2] were 84.6 µM and 0.1 µM, respectively.

Take `COc1cc2c(cc1OC)C(=O)C(Cc1ccc(CN3CCCC3)cc1)O2` (stereo not drawn): the half-maximal inhibitory concentration (IC50) in test [1] was 49.8 µM; in test [2], 0.62 µM.

With `COc1cc2c(cc1OC)C(=O)C(Cc1cccc(CN3CCCC3)c1)O2` (stereo not drawn), the 50% inhibitory concentration (IC50) in test [1] amounted to 57.6 µM; in test [2], 7.02 µM.

Turning to `COc1cc2c(cc1OC)C(=O)C(Cc1ccc(CN3CCCCC3)cc1)C2` (stereo not drawn), the half-inhibitory concentration (IC50) in test [1] was found to be 48.3 µM; in test [2], 0.12 µM.

With `CCN(C)Cc1cccc(CC2Cc3cc(OC)c(OC)cc3C2=O)c1` (stereo not drawn), the IC50 in test [1] came out at 18.5 µM; in test [2] it was 0.69 µM.

`CCN(CC)Cc1cccc(/C=C2\Cc3cc(OC)c(OC)cc3C2=O)c1`: the IC50 in test [1] worked out at 71 µM; in test [2] it was 0.44 µM.

As for `COc1cc2c(cc1OC)C(=O)/C(=C/c1cccc(CN3CCCC3)c1)O2`, the IC50 in test [1] amounted to 72 µM; in test [2], 0.29 µM.

Consider `COc1cc2c(cc1OC)C(=O)C(CC1CCN(Cc3ccccc3)CC1)C2` (stereo not drawn) [DONEPEZIL], for which the Activity in test [3] was 1.9; in test [5], 75 s.

For `CCN(C)C(=O)Oc1cccc([C@H](C)N(C)C)c1` [RIVASTIGMINE], the results for the Activity in test [3] and in test [5] were 2 and 73 s, respectively.
